From ChEMBL document CHEMBL1921671, “Benzisothiazolinone as a useful template for the design of new monoacylglycerol lipase inhibitors: investigation of the target residues and comparison with octhilinone” (Bioorg Med Chem Lett, 2011)
Where a chain is given by its changes, count along the chain named. Calls of active or inactive are those of the source. The rule behind the calls is not given here.

Tests used:
[1] = biological target: T1, Fatty-acid amide hydrolase 1 (Homo sapiens) (UniProt O00519); test: Inhibition of human recombinant FAAH assessed as conversion of [3H]AEA to [3H]ethanolamine at 1 mM after 10 mins by liquid scintillation counting
T1 sequence (whole entry): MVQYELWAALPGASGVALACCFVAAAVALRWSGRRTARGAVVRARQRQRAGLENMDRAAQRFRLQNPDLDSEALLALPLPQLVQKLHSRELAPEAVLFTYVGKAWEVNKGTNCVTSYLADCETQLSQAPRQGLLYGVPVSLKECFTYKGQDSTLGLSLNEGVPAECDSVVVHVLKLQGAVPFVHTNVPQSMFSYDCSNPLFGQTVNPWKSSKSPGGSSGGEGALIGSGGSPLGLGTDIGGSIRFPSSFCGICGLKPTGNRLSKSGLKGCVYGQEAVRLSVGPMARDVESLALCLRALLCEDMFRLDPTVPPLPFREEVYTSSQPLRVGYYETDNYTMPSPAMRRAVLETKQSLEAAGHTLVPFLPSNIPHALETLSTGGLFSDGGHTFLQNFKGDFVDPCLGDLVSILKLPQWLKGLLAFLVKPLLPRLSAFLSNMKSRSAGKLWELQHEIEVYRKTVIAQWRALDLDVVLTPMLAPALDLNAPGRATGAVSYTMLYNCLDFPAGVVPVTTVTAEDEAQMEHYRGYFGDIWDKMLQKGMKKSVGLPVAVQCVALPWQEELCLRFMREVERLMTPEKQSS

[2] = biological target: T2, Monoglyceride lipase (Homo sapiens) (UniProt Q99685); test: Inhibition of human recombinant MAGL assessed as [3H]oleoylglycerol hydrolysis at 1 mM after 10 mins by liquid scintillation counting
T2 sequence (whole entry): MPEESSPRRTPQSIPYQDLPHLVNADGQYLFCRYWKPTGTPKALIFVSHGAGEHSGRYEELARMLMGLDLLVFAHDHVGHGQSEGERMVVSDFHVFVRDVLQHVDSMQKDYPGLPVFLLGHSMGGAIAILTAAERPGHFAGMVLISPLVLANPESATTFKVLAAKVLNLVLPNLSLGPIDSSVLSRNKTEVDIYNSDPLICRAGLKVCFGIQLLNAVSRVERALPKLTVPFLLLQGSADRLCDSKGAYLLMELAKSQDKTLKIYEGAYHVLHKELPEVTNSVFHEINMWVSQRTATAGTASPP
How it was run: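 Single-concentration test at 10^-3 M against purified recombinant human MAGL, 5 ng. Inhibitor preincubated 10 min at 37 °C. [3H]-2-oleoylglycerol at 10 µM final hydrolysed 10 min at 37 °C in 50 mM Tris pH 8.0 with BSA. Reaction quenched with cold methanol/chloroform. Aqueous-layer radioactivity read by scintillation, blanks subtracted, and result expressed as % inhibition.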

[3] = biological target: T3, Fatty-acid amide hydrolase 1 (Homo sapiens, UniProt O00519); test: Inhibition of human recombinant FAAH assessed as conversion of [3H]AEA to [3H]ethanolamine after 10 mins by liquid scintillation counting
T3 sequence (O00519 whole entry): T1 sequence (whole entry)

[4] = biological target: T4, Monoglyceride lipase (Homo sapiens, UniProt Q99685); test: Inhibition of human recombinant MAGL assessed as inhibition of 2-oleoylglycerol hydrolysis preincubated for 10 mins by LC/MS analysis
T4 sequence (Q99685 whole entry): T2 sequence (whole entry)

[5] = biological target: T4, Monoglyceride lipase; test: Inhibition of human recombinant MAGL assessed as [3H]oleoylglycerol hydrolysis after 10 mins by liquid scintillation counting
How it was run: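 Purified recombinant human MAGL, 5 ng, in 50 mM Tris pH 8.0 with 0.1% BSA, preincubated with […]. Substrate [3H]-2-oleoylglycerol at 10 µM final in Tris pH 8.0 with 0.6% BSA. Reaction run 10 min at 37 °C and stopped with ice-cold 1:1 methanol/chloroform, then centrifuged. Aqueous-phase radioactivity counted by liquid scintillation; no-enzyme blanks subtracted.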

[6] = species: Homo sapiens; test: Selectivity ratio of IC50 for human recombinant FAAH to IC50 for human recombinant MAGL by liquid scintillation counting
[7] = biological target: T2, Monoglyceride lipase (Homo sapiens); test: Inhibition of human recombinant MAGL assessed as [3H]oleoylglycerol hydrolysis at 10^-5 M preincubated for 5 mins measured after 15 mins by liquid scintillation counting in the presence of dithiothreitol
[8] = biological target: T2, Monoglyceride lipase (Homo sapiens); test: Inhibition of human recombinant MAGL assessed as [3H]oleoylglycerol hydrolysis preincubated for 10 mins at 37 degC by liquid scintillation counting
How it was run: (§1)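 Purified recombinant human MAGL (5 ng; 50 mM Tris pH 8.0, 0.1% BSA) preincubated with inhibitor at the line's time and temperature. Then incubated 10 min at 37 °C with 2-OG (10 µM final; [3H]-2-OG 50,000 dpm; Tris pH 8.0 with 0.6% BSA). Stopped with ice-cold methanol:chloroform 1:1 and centrifuged. Aqueous-phase radioactivity counted by liquid scintillation. No-enzyme blanks subtracted.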

[9] = system: T5, Monoglyceride lipase (Homo sapiens), Q99685 [C201A,C208A,C242A]; test: Inhibition of human MAGL C201A/C208A/C242A mutant
T5 sequence (whole entry): T2 sequence (whole entry) with C201A, C208A, C242A

[10] = biological target: T2, Monoglyceride lipase (Homo sapiens); test: Inhibition of human recombinant MAGL assessed as [3H]oleoylglycerol hydrolysis preincubated for 30 mins at 37 degC by liquid scintillation counting; how it was run: as §1
[11] = biological target: T2, Monoglyceride lipase (Homo sapiens); test: Inhibition of human recombinant MAGL assessed as [3H]oleoylglycerol hydrolysis preincubated for 10 mins at room temperature by liquid scintillation counting; how it was run: as §1
[12] = system: T6, Monoglyceride lipase (Homo sapiens), Q99685 [C208A]; test: Inhibition of human MAGL C208A mutant
T6 sequence (whole entry): T2 sequence (whole entry) with C208A

[13] = system: T7, Monoglyceride lipase (Homo sapiens), Q99685 [C242A]; test: Inhibition of human MAGL C242A mutant
T7 sequence (whole entry): T2 sequence (whole entry) with C242A

[14] = species: Homo sapiens; test: Selectivity ratio of IC50 for human recombinant FAAH to IC50 for human recombinant MAGL by liquid scintillation counting of radiolabeled 2-OG hydrolysis
[15] = system: T8, Monoglyceride lipase (Homo sapiens), Q99685 [C201A]; test: Inhibition of human MAGL C201A mutant
T8 sequence (whole entry): T2 sequence (whole entry) with C201A

[16] = biological target: T2, Monoglyceride lipase (Homo sapiens); test: Inhibition of human recombinant MAGL assessed as inhibition of [3H]oleoylglycerol hydrolysis preincubated for 30 mins at room temperature by liquid scintillation counting; how it was run: as §1
[17] = Selectivity ratio of IC50 for rat MAGL to IC50 for human MAGL
[18] = biological target: T9, Monoglyceride lipase (Rattus norvegicus, UniProt Q8R431); test: Inhibition of rat recombinant N-terminal his-tagged MAGL expressed in Escherichia coli DH5alpha assessed as 2-oleoylglycerol hydrolysis after 10 mins by LC/MS analysis
T9 sequence (Q8R431 whole entry): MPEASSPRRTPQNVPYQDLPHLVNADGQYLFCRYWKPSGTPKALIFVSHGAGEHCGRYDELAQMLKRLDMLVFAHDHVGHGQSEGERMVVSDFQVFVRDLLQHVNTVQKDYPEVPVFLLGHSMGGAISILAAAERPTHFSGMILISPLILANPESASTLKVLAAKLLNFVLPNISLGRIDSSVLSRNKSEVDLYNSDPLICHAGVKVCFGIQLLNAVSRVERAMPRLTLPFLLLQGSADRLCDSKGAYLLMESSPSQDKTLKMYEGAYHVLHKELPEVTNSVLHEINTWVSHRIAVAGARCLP

Q: For `CCCCCCCCN1C(=O)c2ccccc2C1=O`, which inhibition [1] is on record?
A: inactive

Q: What about the inhibition [2] of the same molecule?
A: inactive

Q: Which inhibition [1] does the source give for `CCCCCCCCN1Cc2ccccc2C1=O` here?
A: inactive

Q: What about the inhibition [2] of the same molecule?
A: inactive

Q: Which results are given for `c1ccc(-c2ccc(COc3nsc4ccccc34)cc2)cc1`?
A: inhibition [1]: 50%; inhibition [2]: inactive

Q: With `CCCCCCCCn1sccc1=O` [OCTHILINONE] as the molecule, how does the IC50 [3] read?
A: 18.9 µM

Q: And the IC50 [4]?
A: 0.14 µM

Q: What about the IC50 [5] of the same molecule?
A: 1.09 µM

Q: What does the source list for `CCCCCCCCn1oc2ccccc2c1=O`?
A: IC50 [3]: 44.7 µM; Ratio IC50 [6]: 0.16; IC50 [5]: 275 µM

Q: Which IC50 [3] does the source give for `CCCCCCCCOc1noc2ccccc12` here?
A: 31.6 µM

Q: What about the Ratio IC50 [6] of the same molecule?
A: 0.47

Q: And the IC50 [5]?
A: 67.9 µM

Q: Which results are given for `CCCCCCCCn1c(=O)sc2ccccc21`?
A: IC50 [3]: 309 µM; inhibition [2]: 72%

Q: Which IC50 [3] does the source give for `O=c1c2ccccc2sn1Cc1ccc(-c2ccccc2)cc1` here?
A: 30 µM

Q: What about the Ratio IC50 [6] of the same molecule?
A: 73

Q: And the IC50 [5]?
A: 0.41 µM

Q: For `CCCCCCCCn1c(=O)oc2ccccc21`, which IC50 [3] is on record?
A: 129 µM

Q: What about the inhibition [2] of the same molecule?
A: 26%

Q: What does the source list for `CCCCCCCCn1sc2ccccc2c1=O`?
A: inhibition [7]: inactive; inhibition [8]: Active; inhibition [9]: inactive; inhibition [10]: Active; inhibition [11]: Active; inhibition [12]: Active; IC50 [3]: 35.2 µM; inhibition [13]: inactive; IC50 [4]: 0.66 µM; Ratio IC50 [14]: 53; Ratio IC50 [6]: 21.2; inhibition [15]: inactive; inhibition [16]: Active; Ratio IC50 [17]: 11; IC50 [5]: 1.66 µM; IC50 [18]: 0.059 µM

Q: With `CCCCCCCCOc1nsc2ccccc12` as the molecule, how does the inhibition [1] read?
A: 43%

Q: What about the inhibition [2] of the same molecule?
A: 55%

Q: For `CCCCCCCCN1SCCC1=O`, which inhibition [7] is on record?
A: inactive

Q: What about the inhibition [8] of the same molecule?
A: Active

Q: And the inhibition [9]?
A: inactive

Q: What about the inhibition [10] of the same molecule?
A: Active

Q: And the inhibition [11]?
A: Active

Q: What about the inhibition [12] of the same molecule?
A: inactive

Q: And the inhibition [13]?
A: inactive

Q: And the Ratio IC50 [14]?
A: 53

Q: What about the Ratio IC50 [6] of the same molecule?
A: 17.3

Q: What about the inhibition [15] of the same molecule?
A: inactive

Q: And the inhibition [16]?
A: Active

Q: And the Ratio IC50 [17]?
A: 1.5
